Values after ≈ are worked out from the molar mass of the structure shown.
What was measured:
Escherichia coli [1] = test: Antimicrobial activity against tolC-deficient Escherichia coli O18:K1:H7 after overnight incubation in presence of erythromycin; format: functional
In short: (§1)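 Broth microdilution MIC in cation-adjusted MHB, final inoculum 5 × 10⁵ CFU/mL from early-to-log preculture; serial compound dilutions in 2% DMSO, overnight at 35 °C, growth scored visually. Each strain tested with and without erythromycin (1 μg/mL for K12 ΔacrAB ΔtolC, 8 μg/mL for K1 wild type, 1 μg/mL for K1 ΔtolC).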

[2] = Inhibition of Escherichia coli O18:K1 C7 hldE-K expressed in Escherichia coli BL21 using beta-heptose 7-phosphate as substrate incubated for 30 mins prior to substrate addition measured after 30 mins by luminescence assay
In short: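 E. coli HldE (His-tagged, IPTG-induced, Ni-NTA-purified), 3 nM, preincubated 30 min at room temperature with inhibitor in Hepes pH 7.5, MnCl₂, KCl, 0.012% Triton-X100, DTT, MBP. Reaction with 0.2 μM heptose 7-phosphate and 0.2 μM ATP, 30 min at room temperature. Remaining ATP read by luciferase/luciferin luminescence; 6−10 concentrations fitted to a Langmuir model for IC50.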

Escherichia coli [3] = test: Antimicrobial activity against acrAB, tolC-deficient Escherichia coli str. K-12 substr. MG1655 after overnight incubation in absence of erythromycin; format: functional; in short: as §1
Escherichia coli [4] = test: Antimicrobial activity against acrAB, tolC-deficient Escherichia coli str. K-12 substr. MG1655 after overnight incubation in presence of erythromycin; format: functional; in short: as §1
Escherichia coli [5] = test: Antimicrobial activity against tolC-deficient Escherichia coli O18:K1:H7 after overnight incubation in absence of erythromycin; format: functional; in short: as §1
Escherichia coli [6] = test: Antimicrobial activity against hldE-deficient Escherichia coli O18:K1:H7 after overnight incubation; format: functional
Escherichia coli [7] = test: Antimicrobial activity against wild type Escherichia coli O18:K1:H7 after overnight incubation; format: functional; in short: as §1
[8] = Inhibition of Serratia marcescens NEM017811 hldE-K expressed in Escherichia coli BL21 using beta-heptose 7-phosphate as substrate incubated for 30 mins prior to substrate addition measured after 30 mins by luminescence assay
In short: (§2)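 HldE kinase luminescence assay as for E. coli, with enzyme at 20 nM for K. pneumoniae, 20 nM for N. meningitidis and 10 nM for S. marcescens. Heptose 7-phosphate and ATP each at 0.2 μM; 30 min preincubation and 30 min reaction at room temperature.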

Klebsiella pneumoniae = test: Inhibition of Klebsiella pneumoniae ATCC 700603 hldE-K expressed in Escherichia coli BL21 using beta-heptose 7-phosphate as substrate incubated for 30 mins prior to substrate addition measured after 30 mins by luminescence assay; details: ATCC 700603, BL21; in short: as §2
[9] = Inhibition of Escherichia coli O18:K1 C7 ribokinase expressed in Escherichia coli BL21 using D-ribose as substrate incubated for 30 mins prior to substrate addition measured after 30 mins by luminescence assay
In short: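 Ribokinase run as the HldE kinase assay: purified E. coli ribokinase at 0.6 nM, 3 μM D-ribose, 3 μM ATP. Inhibitor preincubated 30 min, reaction run 30 min at room temperature, luciferase luminescence read-out, IC50 from 6−10 concentrations.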

[10] = Inhibition of Neisseria meningitidis 2C43 hldE-K expressed in Escherichia coli BL21 using beta-heptose 7-phosphate as substrate incubated for 30 mins prior to substrate addition measured after 30 mins by luminescence assay; in short: as §2
HepG2 = test: Cytotoxicity against human HepG2 cells after overnight incubation by one cell proliferation assay; format: cell-based
In short: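 HepG2 cells at 2 × 10⁴ per well in EMEM with 10% FBS, grown overnight at 37 °C in 5% CO₂. Medium then replaced by compound dilutions in medium with 2% DMSO for overnight incubation. Viability read by CellTiter Aqueous One MTS absorbance at 490 nm.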

Row | SMILES | MIC (Escherichia coli [1]) [µg/mL] | IC50 [2] [nM] | MIC (Escherichia coli [3]) [µg/mL] | MIC (Escherichia coli [4]) [µg/mL] | MIC (Escherichia coli [5]) [µg/mL] | further results
1 | Oc1ccc2sc(CNc3nncc(-c4c(Cl)cccc4Cl)n3)nc2c1 | > 32 | 75 | > 32 | > 32 | > 32 | –
2 | CO[C@H]1/C=C/O[C@@]2(C)Oc3c(C)c(O)c4c(O)c(c(/C=N/N5CCN(C)CC5)c(O)c4c3C2=O)NC(=O)/C(C)=C\C=C\[C@H](C)[C@H](O)[C@@H](C)[C@@H](O)[C@@H](C)[C@H](OC(C)=O)[C@@H]1C [RIFAMPIN] | – | – | – | – | – | MIC (Escherichia coli [6]): 0.125 µg/mL (≈ 0.152 µM); MIC (Escherichia coli [7]): 8 µg/mL (≈ 9.72 µM)
3 | COc1ccc2sc(CNc3nncc(-c4c(Cl)cccc4Cl)n3)nc2c1 | > 32 | 130 | > 32 | > 32 | > 32 | IC50 [8]: 1200 nM; IC50 (Klebsiella pneumoniae): 2300 nM; IC50 [9]: > 300000 nM; IC50 [10]: 13000 nM
4 | COc1ccc2sc(CNc3nncc(N4CCCCC4CO)n3)nc2c1 (configuration not stated) | – | > 300000 | – | – | – | –
5 | Cc1oc(-c2ccccc2)nc1C(=O)N(CC(=O)O)Cc1ccccn1 | – | 51000 | – | – | – | –
6 | NC(=O)COc1ccc2sc(CNc3nncc(-c4c(Cl)cccc4Cl)n3)nc2c1 | > 32 | 67 | > 32 | > 32 | > 32 | –
7 | COc1ccc2sc(CNc3nncc(-c4cc(Br)ccc4Cl)n3)nc2c1 | – | 760 | – | – | – | –
8 | COc1cccc(OC)c1-c1cnnc(NCc2nc3cc(Cl)ccc3s2)n1 | – | 1600 | – | – | – | –
9 | COc1cccc(OC)c1-c1cnnc(NCc2cc3ccccc3s2)n1 | – | > 300000 | – | – | – | –
10 | COc1cccc(OC)c1-c1cnnc(N2CCCCC2c2nc3ccccc3s2)n1 (configuration not stated) | – | > 300000 | – | – | – | –
11 | COc1cccc(OC)c1-c1cnnc(NCc2nc3ccc(CO)cc3s2)n1 | – | 15000 | – | – | – | –
12 | COc1cccc(OC)c1-c1cnnc(NCc2nc3cc(NC(C)=O)ccc3s2)n1 | – | 7600 | – | – | – | –
13 | COc1ccc2sc(CNc3nncc(-c4c(C)cc(NC(C)=O)cc4C)n3)nc2c1 | > 32 | 240 | > 32 | > 32 | > 32 | –
14 | COc1ccc2sc(CNc3nncc(-c4c(C)cc(N)cc4C)n3)nc2c1 | – | 320 | – | – | – | –
15 | COc1ccc2sc(CNc3nncc(-c4ccccc4Cl)n3)nc2c1 | – | 1400 | – | – | – | –
16 | COc1cccc(OC)c1-c1cnnc(NCc2nc3ccccc3n2C)n1 | – | > 300000 | – | – | – | –

Row | SMILES | MIC (Escherichia coli [1]) [µg/mL] | IC50 [2] [nM] | MIC (Escherichia coli [3]) [µg/mL] | MIC (Escherichia coli [4]) [µg/mL] | MIC (Escherichia coli [5]) [µg/mL] | further results
17 | OCCOc1ccc2sc(CNc3nncc(-c4c(Cl)cccc4Cl)n3)nc2c1 | 32 | 18 | 16 (≈ 35.7 µM) | 0.5 | > 32 | Activity (HepG2): > 32 µg/mL
18 | COc1cccc(OC)c1-c1cnnc(NCc2cc(C)n(C)n2)n1 | – | 25000 | – | – | – | –
19 | O=C(O)COc1ccc2sc(CNc3nncc(-c4c(Cl)cccc4Cl)n3)nc2c1 | > 32 | 19 | > 32 | 32 | > 32 | IC50 [8]: 41 nM; IC50 (Klebsiella pneumoniae): 100 nM; IC50 [9]: > 300000 nM; IC50 [10]: 1800 nM
20 | COc1cccc(OC)c1-c1cnnc(N(CC(=O)O)Cc2nc3ccccc3s2)n1 | – | 2000 | – | – | – | –
21 | COc1cccc(OC)c1-c1cnnc(NCc2nc3cc(N)ccc3s2)n1 | – | 1400 | – | – | – | –
22 | COc1cccc(OC)c1-c1cnnc(NCc2nc3cc(OCC(=O)O)ccc3s2)n1 | – | 250 | – | – | – | –
23 | COc1ccc2sc(CNc3nncc(-c4c(OC)ccc5ccccc45)n3)nc2c1 | > 32 | 51 | > 32 | > 32 | > 32 | –
24 | NCCOc1ccc2sc(CNc3nncc(-c4c(Cl)cccc4Cl)n3)nc2c1 | – | 185 | – | – | – | –
25 | COc1ccc2sc(CNc3nncc(-c4c(C)cc(-c5ccc(OC)nc5)cc4C)n3)nc2c1 | – | 890 | – | – | – | –
26 | O=C(CO)NCCOc1ccc2sc(CNc3nncc(-c4c(Cl)cccc4Cl)n3)nc2c1 | > 32 | 71 | > 32 | 4 | > 32 | –
27 | CN(C)CCOc1ccc2sc(CNc3nncc(-c4c(Cl)cccc4Cl)n3)nc2c1 | 16 | 82 | 32 (≈ 67.3 µM) | 4 | > 32 | Activity (HepG2): > 32 µg/mL
28 | COc1cccc(OC)c1-c1cnnc(N(C)Cc2nc(C)c(C)s2)n1 | – | 5000 | – | – | – | –
29 | NCC(=O)NCCOc1ccc2sc(CNc3nncc(-c4c(Cl)cccc4Cl)n3)nc2c1 | 32 | 100 | 32 (≈ 63.4 µM) | 4 | > 32 | Activity (HepG2): 18 µg/mL
30 | COc1cccc(OC)c1-c1cnnc(NCc2nc3cc(C)ccc3s2)n1 | – | 1500 | – | – | – | –
31 | COc1ccc2sc(CNc3nncc(-c4c(C)cc(NCCN(C)C)cc4C)n3)nc2c1 | > 32 | 82 | > 32 | > 32 | > 32 | –

Reference: ChEMBL document CHEMBL2321650, “Novel HldE-K inhibitors leading to attenuated Gram negative bacterial virulence” (J Med Chem, 2013)
